The values below come from ChEMBL document CHEMBL1157965, “Mono-, Bi-, and triphenanthrenes from the tubers of Cremastra appendiculata” (J Nat Prod, 2006).

Each structure is given as a SMILES string. pIC50: −log10 of the molar value. A value given as a limit tells only on which side of the number the result lay.

Format in all cases: functional, cell-based
One experiment concerns Bel-7402. Briefly: Cytotoxicity against human Bel7402 cells after 96 hrs by MTT assay. To be noted: Bel-7402, 96 h. The method, boiled down:
(§1)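 Cells kept in RPMI 1640 with 10% FBS, 100 units/mL penicillin and 100 µg/mL streptomycin at 37 °C, humidified 5% CO2. Seeded at 1200 cells/well; compounds added after 24 h at five concentrations from DMSO stocks (0.1% DMSO final), three wells per concentration.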
Background: Tetrazolium assays rely on reduction of a dye to a coloured formazan, in cell work by metabolically active cells.

The next experiment has as its system BGC-823. Briefly: Cytotoxicity against human BGC823 cells after 96 hrs by MTT assay. Particulars: BGC-823, 96 h. The gist of the method:
as §1

For the next experiment, the system named is HCT-8. Briefly: Cytotoxicity against human HCT8 cells after 96 hrs by MTT assay. To be noted: HCT-8, 96 h. The method, boiled down:
as §1

The subject of another experiment is MCF7. Briefly: Cytotoxicity against human MCF7 cells after 96 hrs by MTT assay. To be noted: MCF7, 96 h. The method, boiled down: as §1
The subject of the next experiment is WISH. Briefly: Cytotoxicity against human WISH cells after 96 hrs by MTT assay. The gist of the method:
as §1

The subject of a further experiment is A549. Briefly: Cytotoxicity against human A549 cells after 96 hrs by MTT assay. To be noted: A549, 96 h. The method, boiled down: as §1
The next experiment has as its system A2780. Briefly: Cytotoxicity against human A2780 cells after 96 hrs by MTT assay. To be noted: A2780, 96 h. The gist of the method:
as §1

Consider `CC[C@@]1(O)C(=O)OCc2c1cc1n(c2=O)Cc2cc3c(CN(C)C)c(O)ccc3nc2-1` [TOPOTECAN], for which the pIC50 was 5.92 in the experiment on Bel-7402; 5.36 in the experiment on BGC-823; 5.82 in the experiment with HCT-8; 5.72 in the experiment with MCF7; 5.89 in the experiment on WISH; 5.48 with A549. This molecule also showed a pIC50 in the experiment with A2780 of 5.96.

On to `COc1cc(O)c(-c2c(O)cc(OC)c3c2ccc2cc(O)ccc23)c2ccc3cc(O)ccc3c12` [CIRRHOPETALANTHIN], for which the pIC50 with Bel-7402 was 5.08; in the experiment on BGC-823, 4.98; with HCT-8, 4.95; in the experiment with MCF7, 4.90; in the experiment with WISH, < 4.64; in the experiment with A549, 4.75. Also, the pIC50 in the experiment on A2780 is 4.88.

Take `COc1ccc2c(ccc3c(-c4c(O)ccc5c4ccc4c(-c6c(O)cc(OC)c7c6ccc6cc(O)ccc67)c(O)cc(OC)c45)c(O)cc(OC)c32)c1`: the pIC50 is 5.09 in the experiment with Bel-7402; 5.08 with BGC-823; 5.10 in the experiment with HCT-8; 5.08 in the experiment with MCF7; < 4.82 with WISH; 4.94 in the experiment with A549. The pIC50 with A2780 is 5.09.

Turning to `COc1ccc2c(ccc3c(-c4c(O)cc(OC)c5c4ccc4cc(O)ccc45)c(O)cc(OC)c32)c1`, the pIC50 in the experiment on Bel-7402, in the experiment with BGC-823, in the experiment on HCT-8, in the experiment on MCF7, with WISH and with A549 was < 4.99 in each case. Moreover, the negative logarithm of the IC50 (pIC50) in the experiment with A2780 is < 4.99.

Turning to `COc1cc(O)cc2ccc3cc(O)ccc3c12` [FLAVANTHRININ], the pIC50 with Bel-7402, in the experiment on BGC-823, in the experiment on HCT-8, in the experiment on MCF7, in the experiment with WISH and in the experiment on A549 was < 4.68 each time. In addition, in the experiment on A2780, the pIC50 was < 4.68.

As for `COc1ccc2c(ccc3cc(O)cc(OC)c32)c1`, the pIC50 in the experiment with Bel-7402, with BGC-823, in the experiment on HCT-8, in the experiment with MCF7, in the experiment with WISH and in the experiment with A549 was < 5.30 throughout. Also, the pIC50 in the experiment with A2780 is < 5.30.

With `COc1ccc2c(ccc3c(-c4c(O)cc(OC)c5c4ccc4cc(OC)ccc45)c(O)cc(OC)c32)c1`, the negative-log IC50 (pIC50) was 4.95 in the experiment on Bel-7402; 5.02 in the experiment on BGC-823; 4.97 in the experiment on HCT-8; 4.92 in the experiment with MCF7; 5.30 in the experiment with WISH; 4.94 in the experiment with A549. This molecule also showed a pIC50 with A2780 of 4.96.

For `COC1=CC(=O)C(O)(CC(C)=O)c2ccc3cc(OC)ccc3c21` (stereo not drawn), the pIC50 in the experiment on Bel-7402, in the experiment on BGC-823, with HCT-8, with MCF7, in the experiment on WISH and in the experiment with A549 was < 4.82 in each case. Moreover, in the experiment with A2780, the pIC50 is < 4.82.

Turning to `COC1=CC(=O)C(O)(CC(C)=O)c2ccc3cc(O)ccc3c21` (stereo not drawn), the pIC50 in the experiment on Bel-7402, in the experiment on BGC-823, in the experiment on HCT-8, with MCF7, with WISH and in the experiment on A549 was < 4.80 throughout. Besides, the pIC50 in the experiment with A2780 is < 4.80.

As usually defined, the pIC50 is −log10 of the IC50, conventionally taken in molar units. Higher therefore signals a small IC50.
